Experimental data reported in publication PMC9359741 (Clinical Cancer Research, 2022).
Several values for one entry are separate records, joined by “and”; a condition that tells them apart may be missing. Equal values may be shown once.

Columns and labels:
[1] = tested on: patients with PDA, PD-1/PD-L1 IR advanced solid tumors or prOVCA; test: Phase 2, ARRY-382 300 mg QD plus pembrolizumab 200 mg IV Q3W: adverse events; assay type: in vivo, human; conditions: for Deaths: mostly disease progression
In short: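 Open-label study at 12 US centres with three cohorts: pancreatic ductal adenocarcinoma after ≥1 prior systemic line; tumours progressing on anti-PD-1/PD-L1; ovarian, peritoneal or fallopian cancer progressing ≤6 months after ≥4 platinum cycles. Oral test compound 300 mg QD plus anti-PD-1 antibody 200 mg IV every 3 weeks. AEs, SAEs and labs graded by CTCAE v4.03 in all dosed patients; descriptive summary.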

[2] = Phase 1b plasma pharmacokinetics of ARRY-382 and metabolites; assay type: in vivo, human; conditions: for RAUC (accumulation ratio), geometric mean (geometric %CV) / Ctrough, geometric mean (geometric %CV) / RCmax (accumulation ratio), geometric mean (geometric %CV) / AUC(0-t) / Cmax / Tmax: Phase 1b; for AUC / AUC(0-t) / Cmax / Tmax: human, plasma, oral; for AUC(0-t): AUClast; for AUC(0-t) / Cmax: geometric mean (geometric %CV); for Tmax: median (range)
In short: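 Blood was collected for plasma test compound and its N-oxide, N-desmethyl and sulfate metabolites. Trough samples were taken ≤120 min before the oral dose on cycle 1 day 15 and day 1 of cycles 3–6. Doses were 200–400 mg QD in Phase 1b and 300 mg QD in Phase 2. Non-compartmental parameters were estimated per patient in the PK set, reported as geometric mean (geometric %CV) and Tmax as median (range).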

[3] = Cycle 2 day 1, ARRY-382 200 mg, n = 4
[4] = Cycle 2 day 1, ARRY-382 300 mg, n = 4
[5] = Cycle 2 day 1, ARRY-382 400 mg, n = 3
[6] = 200 mg, Cycle 1 day 1, ARRY-382 200 mg, n = 6
[7] = 200 mg, Cycle 2 day 1, ARRY-382 200 mg, n = 4
[8] = 300 mg, Cycle 1 day 1, ARRY-382 300 mg, n = 6
[9] = 300 mg, Cycle 2 day 1, ARRY-382 300 mg, n = 4
[10] = 400 mg, Cycle 1 day 1, ARRY-382 400 mg, n = 7
[11] = 400 mg, Cycle 2 day 1, ARRY-382 400 mg, n = 3

Structure (SMILES): Cc1cccc(Cn2nc(C3CC3)c3c(NC(=O)c4cnc5cc(OCCN6CCN(C)CC6)ccn45)cccc32)n1 [ARRY-382]
- ARRY-382-related AEs: Amylase increased ([1]; PDA, N = 27): 2 (7.4) n (%)
- ARRY-382-related AEs: Blood CPK increased ([1]; PDA, N = 27): 5 (18.5) n (%)
- ARRY-382-related AEs: Decreased appetite ([1]; PDA, N = 27): 5 (18.5) n (%)
- ARRY-382-related AEs: Diarrhea ([1]; PDA, N = 27): 4 (14.8) n (%)
- ARRY-382-related AEs: Fatigue ([1]; PDA, N = 27): 9 (33.3) n (%)
- ARRY-382-related AEs: Nausea ([1]; PDA, N = 27): 5 (18.5) n (%)
- ARRY-382-related AEs: Vomiting ([1]; PDA, N = 27): 2 (7.4) n (%)
- Deaths ([1]; PDA): 20 (74.1%) n (%)
- ARRY-382-related AEs: ALT increased ([1]; Total, N = 57): 10 (17.5) n (%)
- ARRY-382-related AEs: AST increased ([1]; Total, N = 57): 15 (26.3) n (%)
- ARRY-382-related AEs: All AEs ([1]; Total, N = 57): 43 (75.4%) n (%) and 43 (75.4) n (%)
- ARRY-382-related AEs: Amylase increased ([1]; Total, N = 57): 6 (10.5) n (%)
- ARRY-382-related AEs: Blood CPK increased ([1]; Total, N = 57): 16 (28.1) n (%)
- ARRY-382-related AEs: Decreased appetite ([1]; Total, N = 57): 8 (14.0) n (%)
- ARRY-382-related AEs: Diarrhea ([1]; Total, N = 57): 9 (15.8) n (%)
- ARRY-382-related AEs: Fatigue ([1]; Total, N = 57): 18 (31.6) n (%)
- ARRY-382-related AEs: Nausea ([1]; Total, N = 57): 16 (28.1) n (%)
- ARRY-382-related AEs: Vomiting ([1]; Total, N = 57): 10 (17.5) n (%)
- Patients with ≥1 TEAE ([1]; in each cohort): > 90%
- Patients with a Grade 4 AE ([1]; overall): 7 (12.3%) n (%)
- Patients with a grade 3 AE ([1]; overall): 33 (57.9%) n (%)
- Periorbital edema ([1]; overall): 7.0%
- Patients with a grade 5 AE ([1]; overall, none related to study treatment): 3 (5.3%) n (%)
- ARRY-382-related SAEs ([1]; prOVCA): 0.0%
- ARRY-382-related grade ≥3 AEs ([1]; prOVCA): 45.5%
- Dose reduction or interruption of ARRY-382 due to AEs ([1]; prOVCA): 7 (63.6%) n (%)
- Patients with ≥1 dose reduction or interruption of ARRY-382 ([1]; prOVCA): 7 (63.6%) n (%)
- Permanent discontinuations due to AEs ([1]; prOVCA): 1 (9.1%) n (%)
- Treatment discontinuations due to AEs (primary reason) ([1]; prOVCA): 2 (18.2%) n (%)
- ARRY-382-related AEs: ALT increased ([1]; prOVCA, N = 11): 4 (36.4) n (%)
- ARRY-382-related AEs: AST increased ([1]; prOVCA, N = 11): 4 (36.4) n (%)
- ARRY-382-related AEs: All AEs ([1]; prOVCA, N = 11): 9 (81.8%) n (%) and 9 (81.8) n (%)
- ARRY-382-related AEs: Amylase increased ([1]; prOVCA, N = 11): 0 (0.0) n (%)
- ARRY-382-related AEs: Blood CPK increased ([1]; prOVCA, N = 11): 2 (18.2) n (%)
- ARRY-382-related AEs: Decreased appetite ([1]; prOVCA, N = 11): 0 (0.0) n (%)
- ARRY-382-related AEs: Diarrhea ([1]; prOVCA, N = 11): 0 (0.0) n (%)
- ARRY-382-related AEs: Fatigue ([1]; prOVCA, N = 11): 0 (0.0) n (%)
- ARRY-382-related AEs: Nausea ([1]; prOVCA, N = 11): 3 (27.3) n (%)
- ARRY-382-related AEs: Vomiting ([1]; prOVCA, N = 11): 1 (9.1) n (%)
- Deaths ([1]; prOVCA): 5 (45.5%) n (%)
- RAUC (accumulation ratio), geometric mean (geometric %CV) ([2]; Cycle 2 day 1, ARRY-382 200 mg, n = 3): 3.03 (47.9)
- Ctrough, geometric mean (geometric %CV) [2, 3]: 576 (59.5) ng/mL
- RCmax (accumulation ratio), geometric mean (geometric %CV) [2, 3]: 2.53 (48.2)
- RAUC (accumulation ratio), geometric mean (geometric %CV) ([2]; Cycle 2 day 1, ARRY-382 300 mg, n = 2): 1.92 (NC)
- Ctrough, geometric mean (geometric %CV) [2, 4]: 667 (27.7) ng/mL
- RCmax (accumulation ratio), geometric mean (geometric %CV) [2, 4]: 2.51 (95.7)
- RAUC (accumulation ratio), geometric mean (geometric %CV) ([2]; Cycle 2 day 1, ARRY-382 400 mg, n = 2): 3.52 (NC)
- Ctrough, geometric mean (geometric %CV) [2, 5]: 627 (126) ng/mL
- RCmax (accumulation ratio), geometric mean (geometric %CV) [2, 5]: 2.28 (54.2)
- AUC ([2]; 200 mg): 22800 ng·h/mL
- AUC(0-t) [2, 6]: 3720 ng·h/mL
- AUC(0-t) [2, 7]: 22800 ng·h/mL
- Cmax [2, 6]: 773 ng/mL
- Cmax [2, 7]: 1560 ng/mL
- Tmax [2, 6]: 2 h
- Tmax [2, 7]: 2 h
- AUC ([2]; 300 mg): 30600 ng·h/mL
- AUC(0-t) [2, 8]: 4890 ng·h/mL
- AUC(0-t) [2, 9]: 30600 ng·h/mL
- Cmax [2, 8]: 995 ng/mL
- Cmax [2, 9]: 2260 ng/mL
- Tmax [2, 8]: 4.01 h
- Tmax [2, 9]: 4.18 h
- AUC ([2]; 400 mg): 30800 ng·h/mL
- AUC(0-t) [2, 10]: 6790 ng·h/mL
- AUC(0-t) [2, 11]: 30800 ng·h/mL
- Cmax [2, 10]: 1330 ng/mL
- Cmax [2, 11]: 2560 ng/mL
- Tmax [2, 10]: 4.07 h
- Tmax [2, 11]: 1.98 h
